Source: ChEMBL document CHEMBL1135673, “Antitumor imidazotetrazines. 41. Conjugation of the antitumor agents mitozolomide and temozolomide to peptides and lexitropsins bearing DNA major and minor groove-binding structural motifs” (J Med Chem, 2002)
Peptide text beside a SMILES is read from it. * marks the point of attachment. X1 = O=C(c1ncn2c(=O)n(CCCl)nnc12)*

Key:
Type in all cases: functional, cell-based
[1] = In vitro cytotoxicity against mouse TLX5 lymphoma cells
How it was run: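 TLX5 lymphoma cells kept in exponential growth at 2 × 10⁴ cells/mL in RPMI 1640 with 15% fetal calf serum. Cells were dosed with drug in DMSO (10 μL per 2 mL well), triplicate wells per concentration, with DMSO-only controls. After 72 h at 37 °C under 5% CO₂, cells were Coulter-counted. IC₅₀ was taken from % of control growth plots as the mean of two determinations.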

[2] = In vitro cytotoxicity against human xeroderma pigmentosum fibroblast cells […] (mer+)
How it was run: (§1)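 Xeroderma pigmentosum fibroblasts HMGZip 1a (Mer⁻) and HMGhAT 2b (Mer⁺) grown in MEM, plated at 1000 cells/well, and assayed by the method of Baer et al.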

[3] = In vitro cytotoxicity against human xeroderma pigmentosum fibroblast cells HMGZip (mer-); how it was run: as §1

SMILES | IC50 [1] [µM] | IC50 [2] [µM] | IC50 [3] [µM]
NC(=O)c1ncn2c(=O)n(CCCl)nnc12 [MITOZOLOMIDE] | 2.5 | 30 | 20
CC(C)C[C@@H](NC(=O)c1ncn2c(=O)n(CCCl)nnc12)C(=O)O | – | – | 57
COC(=O)C(CCCCN)NC(=O)c1ncn2c(=O)n(CCCl)nnc12 (stereo not drawn) | – | – | 68
C[C@@H](NC(=O)c1ncn2c(=O)n(CCCl)nnc12)C(=O)O | – | – | 198
CC(C)[C@H](NC(=O)[C@@H](NC(=O)c1ncn2c(=O)n(CCCl)nnc12)[C@@H](C)O)C(=O)N[C@@H](CO)C(=O)N[C@@H](CCCN=C(N)N)C(=O)O (X1-TVSR-OH) | – | > 500 | 351
CC(C)[C@H](NC(=O)[C@@H](NC(=O)c1ncn2c(=O)n(CCCl)nnc12)[C@@H](C)O)C(=O)NCC(=O)O | – | > 500 | 437
O=C(O)c1ncn2c(=O)n(CCCl)nnc12 | 15.8 | – | –
COC(=O)C(CO)NC(=O)c1ncn2c(=O)n(CCCl)nnc12 (stereo not drawn) | 5 | – | –
NCCCCC(NC(=O)c1ncn2c(=O)n(CCCl)nnc12)C(=O)O (stereo not drawn) | – | – | 42
COC(=O)C(Cc1c[nH]c2ccccc12)NC(=O)c1ncn2c(=O)n(CCCl)nnc12 (stereo not drawn) | 3.7 | – | –
CC(C)(C)NC(=O)c1ncn2c(=O)n(CCCl)nnc12 | 2 | – | –
NC(=O)CNC(=O)c1ncn2c(=O)n(CCCl)nnc12 | 34 | – | –
COC(=O)[C@@H](NC(=O)[C@H](C)NC(=O)c1ncn2c(=O)n(CCCl)nnc12)C(C)C | 6.9 | – | –
CCOC(=O)CNC(=O)c1ncn2c(=O)n(CCCl)nnc12 | 25 | – | –
COC(=O)C(C)NC(=O)c1ncn2c(=O)n(CCCl)nnc12 (stereo not drawn) | 1.5 | – | –
CC(C)[C@H](NC(=O)[C@@H](NC(=O)c1ncn2c(=O)n(CCCl)nnc12)[C@@H](C)O)C(=O)NCC(=O)N[C@@H](CCCN=C(N)N)C(=O)O (X1-TVGR-OH) | – | > 500 | 288
COC(=O)C(CCSC)NC(=O)c1ncn2c(=O)n(CCCl)nnc12 (stereo not drawn) | 50 | – | –
Cn1nnc2c(C(N)=O)ncn2c1=O [TEMOZOLOMIDE] | 5 | – | –
